Screens: PubChem, several laboratories
A selection: hits, their analogues and other compounds. The true share with any hit is near 1.9%.
Xi reactivation – activators of X-chromosome reactivation in mouse fibroblasts | XiGFP mouse fibroblasts, % GFP-positive cells imaging, 3 d; cells co-treated with 5-aza-dC sensitizer; scaled so ellipticine positive control = 100% | activation, % at 7.58 µM | hit rate 0.055% among 360,000 | AID 743238;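 active = mean normalized replicate activation at least 10% and every replicate at or above 10%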;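 also: 0% = median of on-plate neutral control wells and 100% = ellipticine 6 µM median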
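Material: XiGFP fibroblasts, SV40-immortalized. Buffer or medium: DMEM plus 5-aza-dC sensitizer. Compound: single concentration per compound, delivered by pin transfer. Times: 3 days compound exposure. Controls: ellipticine 6 µM.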
Rin1-Abl PPI inh – inhibitors of human Rin1-Abl protein interaction. P00519+Q13671. TR-FRET Rin1/Abl binding, biochemical. inhibition, % at 7.35 µM. hit rate 0.4% among 360,000. AID 588664; in the data active = inhibition above about 5%, passing the limit was not always enough
ABHD5-PLIN5 inh – inhibitors of human ABHD5-perilipin-5 interaction. Q00G26+Q8WTS1. Split G. princeps luciferase complementation, luminescence, 4 h. inhibition, % at 4 µM. hit rate 0.78% among 360,000. AID 602281;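 active = inhibition above the mean inhibition across every tested compound plus 3 SD, cut at about 22% in these data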;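 also: 0% = DMSO only wells and the 100% control is not disclosed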
NadD inh – NadD (S. aureus) enzyme inhibition; hit rate 0.78% among 360,000; purified NadD enzyme, colorimetric absorbance read-out; inhibition, % at 20 µM; in the data active = inhibition above about 26%
Rpn11 inh – inhibitors of human proteasome Rpn11 | hit rate 0.59% among 360,000 | human 26S proteasome, Ub4-pepOG fluorescence polarization; 20S core pre-blocked with epoxomicin | inhibition, % at 20 µM | O00487;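 active = inhibition at 20 µM, scaled to each plate's controls, above about 33%, limit read from the data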
ABHD5 PLIN5 conf – confirmation of human ABHD5-PLIN5 interaction inhibitors; shares compounds with ABHD5-PLIN5 inh; biochemical ABHD5-PLIN5 interaction, luminescence; inhibition, % at 4 µM; hit rate 67% among 2,200; AID 651612; in the data active = inhibition above about 23%;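 also: 0% = DMSO vehicle wells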
HNF4 split-luc – active in HNF4 split-luciferase counter-screen for ABHD5-PLIN5 inhibitors | shares compounds with ABHD5-PLIN5 inh | HNF4 dimerization, luminescence, biochemical | inhibition, % at 4 µM | hit rate 77% among 2,200 | AID 651674;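 active = mean inhibition across replicate wells exceeding the computed hit threshold, cut at about 13% in these data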;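 also: light from luciferase halves that rejoin when HNF4 fusion proteins dimerize; 0% = DMSO only wells and the 100% control is not given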
Numbers without * were called inactive; nt = no result shown.

SMILES	Xi reactivation	Rin1-Abl PPI inh	ABHD5-PLIN5 inh	NadD inh	Rpn11 inh	ABHD5 PLIN5 conf	HNF4 split-luc
Cc1ccc(S(=O)(=O)N(C)C[C@H]2OCCCC[C@H](C)Oc3ccc(NC(=O)NC(C)C)cc3C(=O)N([C@@H](C)CO)C[C@@H]2C)cc1	0	nt	nt	nt	nt	nt	nt
C[C@@H]1C(=O)N[C@H](c2ccc(F)cc2)CC=CC[C@H](C)Oc2ccccc2C(=O)N1C (mixture of isomers)	0	nt	nt	nt	nt	nt	nt
O=C1C=CC(=O)N1c1ccc2c(c1)Cc1cc(F)ccc1-2	0	1	26*	14	19	42*	71*
Cc1ccc(C(=O)OCc2nc3ccsc3c(=O)[nH]2)o1	0	2	5	-4	0	nt	nt
COc1ccccc1-c1cc(C(=O)NC2CCN(C)CC2)c2ccc(Cl)c(C)c2n1	0	-1	32*	-2	5	20	-3
CCC1(C)N=C(c2ccc3c(c2)OCO3)CC(c2ccccc2O)N1 (stereo unspecified)	nt	-3	50*	15	7	91*	65*
O=C(CSc1nc2sc3c(c2c(=O)n1-c1ccccc1)CCCC3)NCc1ccco1	0	2	0	2	7	nt	nt
CCN1CCN(c2nc3c(c(=O)[nH]c(=O)n3C)n2CCSc2nc3ccccc3s2)CC1	0	4	-5	7	2	nt	nt
Cc1cccc(N2CC(C(=O)Nc3nnc(SCc4cccnc4)s3)CC2=O)c1 (stereo unspecified)	0	1	-4	15	14	nt	nt
CCOC(CN=c1nc(N(C)C)ss1)OCC	1	1	81*	-3	7	78*	101*
CO[C@H]1CN(C)C(=O)c2cc(NS(=O)(=O)CC(F)(F)F)ccc2OC[C@@H](C)N(CCC(F)(F)F)C[C@@H]1C	0	nt	nt	nt	nt	nt	nt
CCC[n+]1c2ccccc2cc2ccccc21	0	-2	72*	8	7	94*	84*
CC(=O)NS(=O)(=O)c1ccc(NC(=O)/C=C/c2ccc(C)o2)cc1	0	-1	28*	10	-11	50*	62*
CN1CCCC1CCOC(C)(c1ccccc1)c1ccc(Cl)cc1 (stereo unspecified)	0	2	25*	-5	-3	33*	17*
Cc1ccc(/C=C2\SC(=S)N(CCC(=O)NNC(=O)c3cccc(O)c3)C2=O)cc1	0	2	-1	26	6	nt	nt
Cc1ccc(/C=C/C(=O)NCc2ccc(S(N)(=O)=O)cc2)o1	0	1	47*	6	-2	46*	57*
O=C(CCCn1cc([N+](=O)[O-])cn1)NC1CCCCCC1	0	0	99*	2	-4	-5	5
CC(=O)N(C)C[C@H]1Oc2c(NS(C)(=O)=O)cccc2C(=O)N(C)C[C@H]1C	0	nt	nt	nt	nt	nt	nt
CCNC(=O)[C@@H]1[C@@H](CO)[C@@H]2Cn3c(ccc(-c4ccccc4F)c3=O)[C@H]1N2S(C)(=O)=O	0	nt	nt	nt	nt	nt	nt
CCCC[n+]1c2ccccc2cc2ccccc21	0	1	87*	13	4	102*	100*
CCN1CCN(CCNC(=O)c2ccc3c(c2)N(Cc2ccc(F)cc2)C(=O)/C(=C/c2ccccc2)S3)CC1	0	-5	24*	-3	2	17	4
O=c1c(C(c2ccc(O)cc2)c2c(O)nc3n(c2=O)CCCS3)c(O)nc2n1CCCS2	nt	1	29*	9	3	84*	71*
COc1cc(F)cc(-c2ccc3c(c2)c(-c2cccs2)c(-c2cc(OC)cc(OC)c2)n3C)c1	0	-2	-7	16	25	nt	nt
Fc1ccc(CN2C3CN(CC(F)(F)F)CC2C3c2ccc(Br)cc2)cc1 (stereo unspecified)	0	nt	nt	nt	nt	nt	nt
Cc1ccc(N2C(=O)C3C(C2=O)C(C(=O)c2ccc(Cl)cc2)N2CCCC32)cc1 (stereo unspecified)	nt	-1	2	3	-1	nt	nt
SMILES	Xi reactivation	Rin1-Abl PPI inh	ABHD5-PLIN5 inh	NadD inh	Rpn11 inh	ABHD5 PLIN5 conf	HNF4 split-luc
COCC(=O)N1CC2(C1)CN(Cc1cc(F)ccc1F)[C@H](CO)c1[nH]c3cc(OC)ccc3c12	0	nt	nt	nt	nt	nt	nt
CCCOc1ccccc1-n1sc2c(c1=S)-c1cc(OC)cc3c1N(C(=O)C3=O)C2(C)C	nt	-2	35*	17	4	78*	67*
CC1=CC(C)(C)Nc2ccc(OC(=O)CN3C(=O)c4cccc5cccc(c45)C3=O)cc21	nt	-1	32*	25	0	71*	8
O=C1S/C(=C/c2ccc(N3CCOCC3)o2)C(=O)N1Cc1ccc(F)cc1	nt	0	12	1	nt	nt	nt
COc1ccc(Br)cc1/C=C/C(=O)c1ccc(NC(C)=O)cc1	0	2	27*	-6	0	85*	81*
O=C(/C=C/c1cccc(O)c1)c1cccnc1	0	-4	47*	1	-2	70*	64*
COc1ccc(NC(=O)/C=C/c2cc(Br)ccc2OC)cc1	nt	-1	8	-11	0	nt	nt
CCC(=O)Nc1ccc2c(c1)C(=O)N(C)C[C@@H](OC)[C@H](C)CN(CC1CCOCC1)[C@@H](C)CO2	0	nt	nt	nt	nt	nt	nt
CC1=CC2C(C(O)CC3(C)C2CC(C)C32OCOC23COCO3)C2(C)C/C(=C\O)C(=O)C=C12 (stereo unspecified)	0	3	32*	12	8	42*	9
O=C(C=Cc1ccco1)c1cc(Cl)ccc1O	0	1	27*	-1	3	53*	34*
Cc1nc([N+](=O)[O-])c(Br)n1CC(=O)c1ccc(Cl)cc1	nt	0	27*	-1	3	31*	26*
O=C(Nc1ccc(F)cc1)N1CC(=O)N2[C@H](C1)[C@H](c1ccc(Br)cc1)[C@@H]2CO	0	nt	nt	nt	nt	nt	nt
C[C@H]1CN([C@@H](C)CO)C(=O)c2cc(-c3cncnc3)cnc2O[C@H]1CN(C)C(=O)Cc1ccccc1	0	nt	nt	nt	nt	nt	nt
CCC(c1nc2ccccc2[nH]1)n1c(=O)c(-c2ccco2)nc2ccccc21 (stereo unspecified)	0	nt	37*	nt	nt	59*	23*
Cc1oc(=O)c(NC(=O)c2cccc(Cl)c2)cc1C(=O)c1ccccc1	nt	-4	34*	3	2	18	100*
Cc1nn(C)cc1NC(=O)CCSc1nc(-c2ccco2)cc(C(F)(F)F)n1	nt	-2	88*	-2	0	6	3
O=C(O)CCCN1C(=O)/C(=C\c2ccccc2OCc2ccccc2)SC1=S	0	0	-1	5	0	nt	nt
C[C@H](CO)N1C[C@H](C)[C@H](CN(C)S(=O)(=O)c2cn(C)cn2)OCCCC[C@H](C)Oc2ccc(NS(=O)(=O)c3cccs3)cc2C1=O	0	nt	nt	nt	nt	nt	nt
